# Test results from ChEMBL document CHEMBL4350969, “Falcipain Inhibitors Based on the Natural Product Gallinamide A Are Potent in Vitro and in Vivo Antimalarials” (J Med Chem, 2019).
# Calls of active or inactive are those of the source. The calls are words filed in the database; no cut-off is given here.
# Legend:
# Plasmodium falciparum [1] = assay: Antimalarial activity against synchronized ring stage CQ-sensitive Plasmodium falciparum 3D7 infected in human erythrocytes incubated for 24 hrs followed by compound washout and subsequent compound addition and measured after 48 hrs by YOYO-1 probe-based flow cytometry; type: functional, organism-based
# [2] = target: T1, Cysteine protease falcipain-3 (Plasmodium falciparum, UniProt Q9NAW4); assay: Inhibition of Plasmodium falciparum N-terminal His-tagged falcipain-3 (33 residues) expressed in Escherichia coli M15 pREP4 using Z-Leu-Arg-AMC as substrate measured after 30 mins by spectrofluorometric method
# T1 sequence (Q9NAW4 whole entry): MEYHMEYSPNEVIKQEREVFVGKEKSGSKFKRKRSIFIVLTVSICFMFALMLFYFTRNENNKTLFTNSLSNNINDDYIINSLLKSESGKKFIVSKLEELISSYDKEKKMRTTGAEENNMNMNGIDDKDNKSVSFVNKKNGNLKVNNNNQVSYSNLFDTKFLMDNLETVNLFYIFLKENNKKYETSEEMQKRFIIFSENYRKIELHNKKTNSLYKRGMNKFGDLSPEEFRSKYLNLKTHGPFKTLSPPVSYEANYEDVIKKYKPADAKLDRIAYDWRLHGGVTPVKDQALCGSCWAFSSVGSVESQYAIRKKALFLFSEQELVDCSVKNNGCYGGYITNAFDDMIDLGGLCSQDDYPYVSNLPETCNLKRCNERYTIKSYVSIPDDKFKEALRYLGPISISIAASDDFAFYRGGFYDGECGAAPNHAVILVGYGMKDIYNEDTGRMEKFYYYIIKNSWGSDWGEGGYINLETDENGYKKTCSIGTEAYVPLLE
# How it was run: (§1)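 Recombinant heterologously expressed FP2 or FP3; inhibition measured by continuous kinetic cleavage of fluorogenic substrate Z-Leu-Arg-AMC.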
# Falcipain 2 = target: T2, Falcipain 2 (Plasmodium falciparum, UniProt Q9N6S8); assay: Inhibition of Plasmodium falciparum N-terminal His6-tagged falcipain-2 (35 residues) expressed in Escherichia coli M15 pREP4 using Z-Lue-Arg-AMC as substrate measured after 30 mins by spectrofluorometric method; how it was run: as §1
# T2 sequence (Q9N6S8 whole entry): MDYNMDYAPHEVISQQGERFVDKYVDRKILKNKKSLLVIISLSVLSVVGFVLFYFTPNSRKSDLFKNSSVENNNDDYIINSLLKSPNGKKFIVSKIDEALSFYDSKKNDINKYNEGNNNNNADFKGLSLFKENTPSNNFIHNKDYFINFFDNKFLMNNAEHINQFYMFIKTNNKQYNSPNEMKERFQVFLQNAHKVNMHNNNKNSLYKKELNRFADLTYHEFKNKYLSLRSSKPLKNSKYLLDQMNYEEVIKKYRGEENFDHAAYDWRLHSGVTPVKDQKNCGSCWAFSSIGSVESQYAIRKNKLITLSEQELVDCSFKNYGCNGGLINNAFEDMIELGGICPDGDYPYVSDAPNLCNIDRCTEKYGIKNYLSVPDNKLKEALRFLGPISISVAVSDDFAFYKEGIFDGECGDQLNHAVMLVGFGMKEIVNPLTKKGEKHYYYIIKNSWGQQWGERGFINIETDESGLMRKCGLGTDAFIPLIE
# Plasmodium falciparum [3] = assay: Antimalarial activity against synchronized ring stage CQ-resistant Plasmodium falciparum W2 infected in human erythrocytes incubated for 24 hrs followed by compound washout and subsequent compound addition and measured after 48 hrs by YOYO-1 probe-based flow cytometry; type: functional, organism-based
# [4] = Drug metabolism in human liver microsomes assessed as N,N-bis-demethylation at 10 uM measured after 60 mins in presence of NADPH-generating system by UPLC-MS analysis; type: ADME, Microsome; conditions: 1 h
# HEK293 = assay: Cytotoxicity against HEK293 cells assessed as reduction in cell viability at 25 uM measured after 18 hrs by alamar blue assay; type: cell-based; conditions: human, hek293, 18 h
# [5] = Drug metabolism in mouse liver microsomes assessed as N,N-bis-demethylation at 10 uM measured after 60 mins in presence of NADPH-generating system by UPLC-MS analysis; type: ADME, Microsome; conditions: 1 h
# [6] = Half life in Swiss mouse plasma at 1 ug/ml by UPLC-MS analysis; type: ADME, cell-free
# How it was run: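 Fresh whole blood from non-fasted male Swiss outbred mice; plasma separated by centrifugation. Compound spiked to 1 μg/mL final (0.2% DMSO, 0.4% acetonitrile), kept at 37 °C; aliquots taken over 4 h (n=3 per time point), snap-frozen, protein precipitated with acetonitrile, UPLC-MS (ESI+) against matrix calibration standards. Exponential decay fit gives k; half-life = ln(2)/k.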
# [7] = Half life in Swiss mouse blood at 1 ug/ml by UPLC-MS analysis; type: ADME, tissue-based; conditions: whole blood
# Plasmodium berghei [8] = assay: Antimalarial activity against Plasmodium berghei ANKA infected in specific pathogen-free C57BL/6 mouse assessed as reduction in disease severity at 100 mg/kg, po administered once daily for 4 days measured up to 35 days post-infection by rapid staining-based microscopic analysis; type: functional, organism-based
# How it was run: (§2)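 Female C57BL/6 mice, 8–9 weeks old, inoculated i.p. with 10^6 P. berghei ANKA-parasitized red cells. Compound dissolved in DMSO, diluted in 154 mM NaCl, given by oral gavage at 100 mg/kg on days 4, 5, 6 and 7 post-infection. Tail-vein thin smears stained with Rapid Stain, % parasitemia by microscopy; mice euthanized at signs of severe disease.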
# Plasmodium berghei [9] = assay: Antimalarial activity against Plasmodium berghei ANKA infected in specific pathogen-free C57BL/6 mouse assessed as reduction in parasitemia at 50 mg/kg, ip administered once daily for 4 days measured up to 35 days post-infection by rapid staining-based microscopic analysis; type: functional, organism-based
# How it was run: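 Established-infection model: female C57BL/6 mice inoculated i.p. with 10^6 PbA-parasitized red cells; compound in DMSO diluted in saline given i.p. at 50 mg/kg on days 4, 5, 6 and 7 post-infection, chloroquine 50 mg/kg as comparator, vehicle controls; 7 mice per group. Tail-vein smears, % parasitemia by microscopy, mean ± SEM; survival recorded.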
# Plasmodium berghei [10] = assay: Antimalarial activity against Plasmodium berghei ANKA infected in specific pathogen-free C57BL/6 mouse assessed as reduction in parasitemia at 100 mg/kg, po administered once daily for 4 days measured up to 35 days post-infection by rapid staining-based microscopic analysis; type: functional, organism-based; how it was run: as §2
SMILES,IC50 (Plasmodium falciparum [1]) [nM],IC50 [2] [nM],IC50 (Falcipain 2) [nM],IC50 (Plasmodium falciparum [3]) [nM],Drug metabolism [4],Activity (HEK293),Drug metabolism [5],half-life at 1 ug/ml [6] [h],half-life at 1 ug/ml [7] [h],Activity (Plasmodium berghei [8]),Activity (Plasmodium berghei [9]),Activity (Plasmodium berghei [10])
COC1=CC(=O)N(C(=O)/C=C/C(C)(C)NC(=O)[C@H](CC(C)C)NC(=O)[C@H](CC(C)C)NC(=O)[C@H](C(C)C)N(C)C)[C@H]1Cc1c[nH]c2ccccc12,6990,> 50000,> 50000,1020,,,,,,,,
COC1=CC(=O)N(C(=O)/C=C/[C@H](C)NC(=O)[C@H](CC2CCCCC2)NC(=O)[C@H](CC2CCCCC2)NC(=O)[C@H](C(C)C)N(C)C)[C@H]1Cc1c[nH]c2ccccc12,229,459,464,119,,,,,,,,
COC1=CC(=O)N(C(=O)/C=C/[C@@H](NC(=O)[C@H](CC(C)C)NC(=O)[C@H](CC2CCCCC2)NC(=O)[C@H](C(C)C)N(C)C)C2CCCCC2)[C@H]1Cc1c[nH]c2ccccc12,83,490,169,95,,,,,,,,
COC1=CC(=O)N(C(=O)/C=C/[C@H](C)NC(=O)[C@H](CC2CCCCC2)NC(=O)[C@H](CC(C)C)NC(=O)[C@H](C(C)C)N(C)C)[C@H]1Cc1c[nH]c2ccccc12,72,407,235,37,,,,,,,,
COC1=CC(=O)N(C(=O)/C=C/[C@H](C)NC(=O)C(C)(C)NC(=O)[C@H](CC(C)C)NC(=O)[C@H](C(C)C)N(C)C)[C@H]1Cc1c[nH]c2ccccc12,> 10000,> 50000,> 50000,3730,,,,,,,,
COC1=CC(=O)N(C(=O)/C=C/[C@@H](NC(=O)[C@H](CC(C)C)NC(=O)[C@H](CC(C)C)NC(=O)[C@H](C(C)C)N(C)C)C2CCCCC2)[C@H]1Cc1c[nH]c2ccccc12.O=C(O)C(F)(F)F,9,484,84,10,Metabolite_Detected,Non-Toxic,Metabolite_Detected,> 10,> 10,,,
COC1=CC(=O)N(C(=O)/C=C/[C@H](C)NC(=O)[C@H](CC(C)C)NC(=O)[C@H](CC(C)C)NC(=O)[C@H](C(C)C)N(C)C)[C@H]1Cc1c[nH]c2ccccc12.O=C(O)C(F)(F)F,,,,,,Non-Toxic,,< 0.0333,< 0.0333,,,
COC1=CC(=O)N(C(=O)/C=C/[C@H](C)NC(=O)[C@H](CC(C)C)NC(=O)[C@H](CC2CCCCC2)NC(=O)[C@H](C(C)C)N(C)C)[C@H]1Cc1c[nH]c2ccccc12,14,131,59,11,,,,,,,,
CCN(CC)CCCC(C)Nc1ccnc2cc(Cl)ccc12 (stereo unspecified),,,,,,,,,,Active,Active,Active
COC1=CC(=O)N(C(=O)/C=C/[C@H](C)NC(=O)[C@H](CC(C)C)NC(=O)[C@H](Cc2ccccc2)NC(=O)[C@H](C(C)C)N(C)C)[C@H]1Cc1c[nH]c2ccccc12,24,851,60,10,,,,,,,,
CC(C)C[C@H](NC(=O)[C@@H]1O[C@H]1C(=O)O)C(=O)NCCCCN=C(N)N,,136,68,,,,,,,,,
COC1=CC(=O)N(C(=O)/C=C/[C@H](C)NC(=O)[C@H](CC2CCCCC2)NC(=O)[C@H](CC(C)C)NC(=O)C2CCN(C)CC2)[C@H]1Cc1c[nH]c2ccccc12,205,480,156,59,,,,,,,,
COC1=CC(=O)N(C(=O)/C=C/[C@H](C)NC(=O)[C@H](CCc2ccccc2)NC(=O)[C@H](CC2CCCCC2)NC(=O)[C@H](C(C)C)N(C)C)[C@H]1Cc1c[nH]c2ccccc12,1250,8790,3520,478,,,,,,,,
COC1=CC(=O)N(C(=O)/C=C/[C@H](C)NC(=O)[C@H](CC2CCCCC2)NC(=O)[C@H](CC2CCCCC2)NC(=O)C2CCN(C)CC2)[C@H]1Cc1c[nH]c2ccccc12,164,547,455,55,,,,,,,,
C[C@@H]1CC[C@H]2[C@@H](C)C(=O)O[C@@H]3O[C@@]4(C)CC[C@@H]1[C@]32OO4 [ARTEMISININ],32,,,21,,,,,,,,
COC1=CC(=O)N(C(=O)/C=C/[C@H](CC2CCCCC2)NC(=O)[C@H](CC(C)C)NC(=O)[C@H](CC(C)C)NC(=O)[C@H](C(C)C)N(C)C)[C@H]1Cc1c[nH]c2ccccc12,76,2570,270,54,,,,,,,,
COC1=CC(=O)N(C(=O)/C=C/[C@H](C)NC(=O)[C@H](CCc2ccccc2)NC(=O)[C@H](CC(C)C)NC(=O)[C@H](C(C)C)N(C)C)[C@H]1Cc1c[nH]c2ccccc12,2590,10200,3100,691,,,,,,,,
COC1=CC(=O)N(C(=O)/C=C/[C@H](C)NC(=O)[C@H](CC(C)C)NC(=O)[C@H](CCc2ccccc2)NC(=O)[C@H](C(C)C)N(C)C)[C@H]1Cc1c[nH]c2ccccc12.O=C(O)C(F)(F)F,5,228,57,7,Metabolite_Detected,Non-Toxic,Metabolite_Detected,9.28,1.83,,,
